Test system: Fibroblast
Assay: Multiplex assay against human fibroblast
Assay type: toxicity, cell-based
Method in brief: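 Values for tubulin, mitochondrial-mass and membrane-permeability phenotypes are per cents of cells with healthy nuclei. These cells were identified by CellPathfinder machine-learning gating of live cells that had been stained at seeding with Hoechst33342, BioTracker Green Microtubule Cytoskeleton Dye, MitoTracker Red and Annexin V Alexa Fluor 680 and imaged on a CQ1 microscope at 37°C and 5% CO2 after compound addition. The gating first set Hoechst high-intensity objects apart from normal cells, then split normal cells into healthy, pyknosed or fragmented nuclei, and pyknosed cells into mitotic or apoptotic.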

[1] = 12 h, 1 µM, compound concentration 1 uM, replicate 1
[2] = 12 h, 1 µM, compound concentration 1 uM, replicate 2
[3] = 12 h, 10 µM, compound concentration 10 uM, replicate 1
[4] = 12 h, 10 µM, compound concentration 10 uM, replicate 2
[5] = 24 h, 1 µM, compound concentration 1 uM, replicate 1
[6] = 24 h, 1 µM, compound concentration 1 uM, replicate 2
[7] = 24 h, 10 µM, compound concentration 10 uM, replicate 1
[8] = 24 h, 10 µM, compound concentration 10 uM, replicate 2
[9] = 48 h, 1 µM, compound concentration 1 uM, replicate 1
[10] = 48 h, 1 µM, compound concentration 1 uM, replicate 2
[11] = 48 h, 10 µM, compound concentration 10 uM, replicate 1
[12] = 48 h, 10 µM, compound concentration 10 uM, replicate 2

## CC(C)(O)C(=O)N1CCN(c2ccc(C(F)(F)F)c(C3=C(c4c[nH]c5ccccc45)C(=O)NC3=O)c2)CC1
[1]
  Population Apoptotic (%): 41%
  Population Fragmented Nuclei (%): 14%
  Population Healthy Nuclei (%): 68%
  Population Hoechst High Intensity Objects (%): 2%
  Population Membrane Permeable-Phenotype (%): 0%
  Population Mitochondria Different-Phenotype (%): 9%
  Population Mitotic Cells (%): 58%
  Population Normal (%): 97%
  Population Pyknosed Nuclei (%): 17%
  Population Tubulin-Different-Phenotype (%): 30%
  Total Cell Count: 144
[2]
  Population Apoptotic (%): 32%
  Population Fragmented Nuclei (%): 30%
  Population Healthy Nuclei (%): 46%
  Population Hoechst High Intensity Objects (%): 5%
  Population Membrane Permeable-Phenotype (%): 5%
  Population Mitochondria Different-Phenotype (%): 5%
  Population Mitotic Cells (%): 67%
  Population Normal (%): 94%
  Population Pyknosed Nuclei (%): 22%
  Population Tubulin-Different-Phenotype (%): 56%
  Total Cell Count: 170
[3]
  Population Apoptotic (%): 33%
  Population Fragmented Nuclei (%): 17%
  Population Healthy Nuclei (%): 50%
  Population Hoechst High Intensity Objects (%): 4%
  Population Membrane Permeable-Phenotype (%): 1%
  Population Mitochondria Different-Phenotype (%): 25%
  Population Mitotic Cells (%): 66%
  Population Normal (%): 96%
  Population Pyknosed Nuclei (%): 32%
  Population Tubulin-Different-Phenotype (%): 83%
  Total Cell Count: 125
[4]
  Population Apoptotic (%): 35%
  Population Fragmented Nuclei (%): 26%
  Population Healthy Nuclei (%): 31%
  Population Hoechst High Intensity Objects (%): 6%
  Population Membrane Permeable-Phenotype (%): 15%
  Population Mitochondria Different-Phenotype (%): 10%
  Population Mitotic Cells (%): 64%
  Population Normal (%): 93%
  Population Pyknosed Nuclei (%): 42%
  Population Tubulin-Different-Phenotype (%): 90%
  Total Cell Count: 137
[5]
  Population Apoptotic (%): 50%
  Population Fragmented Nuclei (%): 22%
  Population Healthy Nuclei (%): 61%
  Population Hoechst High Intensity Objects (%): 1%
  Population Membrane Permeable-Phenotype (%): 0%
  Population Mitochondria Different-Phenotype (%): 3%
  Population Mitotic Cells (%): 50%
  Population Normal (%): 98%
  Population Pyknosed Nuclei (%): 16%
  Population Tubulin-Different-Phenotype (%): 40%
  Total Cell Count: 161
[6]
  Population Apoptotic (%): 31%
  Population Fragmented Nuclei (%): 31%
  Population Healthy Nuclei (%): 45%
  Population Hoechst High Intensity Objects (%): 8%
  Population Membrane Permeable-Phenotype (%): 2%
  Population Mitochondria Different-Phenotype (%): 8%
  Population Mitotic Cells (%): 68%
  Population Normal (%): 91%
  Population Pyknosed Nuclei (%): 23%
  Population Tubulin-Different-Phenotype (%): 58%
  Total Cell Count: 176
[7]
  Population Apoptotic (%): 26%
  Population Fragmented Nuclei (%): 24%
  Population Healthy Nuclei (%): 40%
  Population Hoechst High Intensity Objects (%): 7%
  Population Membrane Permeable-Phenotype (%): 2%
  Population Mitochondria Different-Phenotype (%): 30%
  Population Mitotic Cells (%): 73%
  Population Normal (%): 92%
  Population Pyknosed Nuclei (%): 34%
  Population Tubulin-Different-Phenotype (%): 79%
  Total Cell Count: 131
[8]
  Population Apoptotic (%): 36%
  Population Fragmented Nuclei (%): 27%
  Population Healthy Nuclei (%): 33%
  Population Hoechst High Intensity Objects (%): 3%
  Population Membrane Permeable-Phenotype (%): 6%
  Population Mitochondria Different-Phenotype (%): 20%
  Population Mitotic Cells (%): 63%
  Population Normal (%): 96%
  Population Pyknosed Nuclei (%): 39%
  Population Tubulin-Different-Phenotype (%): 90%
  Total Cell Count: 138
[9]
  Population Apoptotic (%): 64%
  Population Fragmented Nuclei (%): 21%
  Population Healthy Nuclei (%): 61%
  Population Hoechst High Intensity Objects (%): 5%
  Population Membrane Permeable-Phenotype (%): 0%
  Population Mitochondria Different-Phenotype (%): 12%
  Population Mitotic Cells (%): 36%
  Population Normal (%): 94%
  Population Pyknosed Nuclei (%): 17%
  Population Tubulin-Different-Phenotype (%): 38%
  Total Cell Count: 155
[10]
  Population Apoptotic (%): 41%
  Population Fragmented Nuclei (%): 33%
  Population Healthy Nuclei (%): 37%
  Population Hoechst High Intensity Objects (%): 7%
  Population Membrane Permeable-Phenotype (%): 1%
  Population Mitochondria Different-Phenotype (%): 15%
  Population Mitotic Cells (%): 58%
  Population Normal (%): 92%
  Population Pyknosed Nuclei (%): 28%
  Population Tubulin-Different-Phenotype (%): 67%
  Total Cell Count: 165
[11]
  Population Apoptotic (%): 54%
  Population Fragmented Nuclei (%): 33%
  Population Healthy Nuclei (%): 27%
  Population Hoechst High Intensity Objects (%): 12%
  Population Membrane Permeable-Phenotype (%): 0%
  Population Mitochondria Different-Phenotype (%): 53%
  Population Mitotic Cells (%): 45%
  Population Normal (%): 87%
  Population Pyknosed Nuclei (%): 38%
  Population Tubulin-Different-Phenotype (%): 93%
  Total Cell Count: 123
[12]
  Population Fragmented Nuclei (%): 35%
  Population Healthy Nuclei (%): 25%
  Population Hoechst High Intensity Objects (%): 6%
  Population Membrane Permeable-Phenotype (%): 10%
  Population Mitochondria Different-Phenotype (%): 30%
  Population Normal (%): 93%
  Population Pyknosed Nuclei (%): 40%
  Population Tubulin-Different-Phenotype (%): 83%
  Total Cell Count: 129

Source: ChEMBL document CHEMBL5058577, “EUbOPEN Chemogenomics Library 2 (Multiplex)” (2022)
